# In ChEMBL document CHEMBL5678817, “FTBMT, a Novel and Selective GPR52 Agonist, Demonstrates Antipsychotic-Like and Procognitive Effects in Rodents, Revealing a Potential Therapeutic Agent for Schizophrenia” (J Pharmacol Exp Ther, 2017):
# The source made the active and inactive calls.
# Experiments:
# [1] = target: Beta-1 adrenergic receptor (Homo sapiens) (UniProt P08588); test: Inhibition of Adrenergic beta1 receptor (unknown origin) at 10 uM relative to control
# Summary of the method: (§1)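 Single-point screen at 10 μM across receptor, ion channel and enzyme binding or activity assays. Expressed as percent inhibition versus control; negative values denote stimulation.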
# Mus musculus [2] = test: Antipsychotic activity in wild type mouse assessed as increase in phosphorylated CREB level in striatum at 30 mg/kg, po incubated for 60 mins by ELISA analysis; format: functional, organism-based
# Homo sapiens [3] = species on record: Homo sapiens; test: Inhibition of strychnine-Glycine receptor (unknown origin) at 10 uM relative to control
# Summary of the method: (§2)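 Binding and enzyme panel run by an outside contractor against receptors, ion channels and enzymes. Each assay used a single 10 μM test concentration, and results are expressed as percent inhibition. A negative value means stimulation of receptor activity or activation of enzyme activity.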
# Mus musculus [4] = test: Pro-cognitive activity in C57BL/6N mouse assessed as increase in Arc gene expression in hippocampus at 3 to 30 mg/kg, po […]; format: functional, organism-based; conditions: dose 3-30 mg/kg
# [5] = target: B2 bradykinin receptor (Homo sapiens) (UniProt P30411); test: Inhibition of Bradykinin B2 receptor (unknown origin) at 10 uM relative to control; summary of the method: as §1
# Chain of B2 bradykinin receptor (Homo sapiens) (P30411 whole entry): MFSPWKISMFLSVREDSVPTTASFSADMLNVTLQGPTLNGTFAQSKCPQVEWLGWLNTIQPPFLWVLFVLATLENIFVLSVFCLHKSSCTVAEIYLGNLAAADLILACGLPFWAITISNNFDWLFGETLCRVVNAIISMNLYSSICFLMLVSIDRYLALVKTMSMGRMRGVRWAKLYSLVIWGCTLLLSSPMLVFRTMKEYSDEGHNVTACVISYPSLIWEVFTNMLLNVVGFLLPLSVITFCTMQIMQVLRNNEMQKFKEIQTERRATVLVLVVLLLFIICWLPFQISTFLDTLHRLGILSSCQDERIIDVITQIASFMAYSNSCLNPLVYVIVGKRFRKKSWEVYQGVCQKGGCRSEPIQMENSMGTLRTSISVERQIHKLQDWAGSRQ
# Mus musculus [6] = test: Antipsychotic activity in C57BL/6N mouse assessed as increase in Egr-2 mRNA expression at 3 to 100 mg/kg, po measured for 1 hr by qPCR analysis; format: functional, organism-based; conditions: dose 3-100 mg/kg
# Summary of the method: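 Mice dosed orally at 3–100 mg/kg or vehicle. Tissues taken 1 h post-dose, NAc shell and striatum dissected, frozen on dry ice. IEG mRNA quantified by qPCR (absolute or ΔΔCt); n = 5–6; mean ± SEM.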
# [7] = target: Beta-3 adrenergic receptor (Homo sapiens) (UniProt P13945); test: Inhibition of Adrenergic beta3 (unknown origin) at 10 uM relative to control; summary of the method: as §1
# Homo sapiens [8] = species on record: Homo sapiens; test: Inhibition of KATP (unknown origin) at 10 uM relative to control
# Summary of the method: (§3)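 Part of a 98-target external biochemical selectivity panel that used radioligand/receptor binding-type assays. Compound tested once at 10 µM. Results are reported as % inhibition versus control; negative values mean stimulation of receptor activity.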
# [9] = target: Matrilysin (Homo sapiens) (UniProt P09237); test: Inhibition of MMP7 (unknown origin) at 10 uM relative to control
# Chain of Matrilysin (Homo sapiens) (P09237 whole entry): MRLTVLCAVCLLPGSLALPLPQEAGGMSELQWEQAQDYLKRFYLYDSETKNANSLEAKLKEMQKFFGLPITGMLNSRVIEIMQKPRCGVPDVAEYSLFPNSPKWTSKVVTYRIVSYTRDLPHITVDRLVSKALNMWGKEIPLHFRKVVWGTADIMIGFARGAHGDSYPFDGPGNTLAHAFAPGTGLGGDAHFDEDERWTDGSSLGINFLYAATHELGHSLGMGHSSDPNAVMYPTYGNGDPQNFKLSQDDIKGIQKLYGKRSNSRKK
# Summary of the method: (§4)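 Enzyme activity assays from the same 98-target biochemical panel. Single test concentration of 10 µM. Read-out is % inhibition of enzyme activity relative to control; negative percentages indicate activation of the enzyme.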
# Homo sapiens [10] = species on record: Homo sapiens; test: Inhibition of GABAB1A receptor (unknown origin) at 10 uM relative to control; summary of the method: as §3
# [11] = target: T1, GABA-A receptor; anion channel (Homo sapiens) (UniProt P14867+P47870+P18507+P28472+P48169+Q99928+Q9UN88+P34903+O00591+O14764+Q8N1C3+P18505+P78334+P47869+P31644+Q16445); test: Inhibition of GABAA receptor (unknown origin) at 10 uM relative to control; format: protein-complex assay; summary of the method: as §3
# [12] = target: Cholinesterase (Homo sapiens) (UniProt P06276); test: Inhibition of Choline esterase (unknown origin) at 10 uM relative to control
# Summary of the method: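 Enzyme assay run by an outside lab as part of a 98-target screen of receptors, ion channels and enzymes. Single test concentration of 10 μM; read-out is percent inhibition of enzyme activity versus control, with negative values meaning activation.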
# [13] = target: Vasopressin V2 receptor (Homo sapiens) (UniProt P30518); test: Inhibition of Vasopressin V2 receptor (unknown origin) at 10 uM relative to control; summary of the method: as §2
# Chain of Vasopressin V2 receptor (Homo sapiens) (P30518 whole entry): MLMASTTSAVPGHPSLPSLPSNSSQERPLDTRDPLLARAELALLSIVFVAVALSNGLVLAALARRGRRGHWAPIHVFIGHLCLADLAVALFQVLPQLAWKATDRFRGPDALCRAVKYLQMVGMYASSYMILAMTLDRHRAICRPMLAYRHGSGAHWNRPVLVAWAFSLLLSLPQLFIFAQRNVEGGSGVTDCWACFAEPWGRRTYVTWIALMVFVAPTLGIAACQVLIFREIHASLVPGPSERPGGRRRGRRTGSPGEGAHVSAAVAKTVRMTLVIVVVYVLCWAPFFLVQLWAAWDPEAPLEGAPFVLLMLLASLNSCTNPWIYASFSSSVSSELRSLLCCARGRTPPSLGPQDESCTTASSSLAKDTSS
# Mus musculus [14] = test: Antipsychotic activity in GPR52 knockout mouse assessed as increase in phosphorylated CREB level in striatum at 30 mg/kg, po incubated for 60 mins by ELISA analysis; format: functional, organism-based
# [15] = target: Insulin receptor (Homo sapiens) (UniProt P06213); test: Inhibition of Insulin receptor (unknown origin) at 10 uM relative to control; summary of the method: as §3
# [16] = target: Coagulation factor X (Homo sapiens) (UniProt P00742); test: Inhibition of factor Xa (unknown origin) at 10 uM relative to control; summary of the method: as §2
# Chain of Coagulation factor X (Homo sapiens) (P00742 41-179 limits assumed): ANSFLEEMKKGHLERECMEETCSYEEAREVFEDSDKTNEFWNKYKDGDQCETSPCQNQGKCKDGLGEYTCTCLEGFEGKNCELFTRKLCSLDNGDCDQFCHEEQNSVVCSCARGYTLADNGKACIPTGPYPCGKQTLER
# Chain of Coagulation factor X (Homo sapiens) (P00742 235-488 limits assumed): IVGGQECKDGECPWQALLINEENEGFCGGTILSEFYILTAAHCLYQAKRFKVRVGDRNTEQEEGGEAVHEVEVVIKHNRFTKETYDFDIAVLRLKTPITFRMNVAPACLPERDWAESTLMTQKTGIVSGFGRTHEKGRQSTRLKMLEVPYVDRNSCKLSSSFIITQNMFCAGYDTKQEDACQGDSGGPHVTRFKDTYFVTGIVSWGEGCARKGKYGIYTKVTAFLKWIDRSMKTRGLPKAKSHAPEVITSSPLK
# [17] = target: G-protein coupled receptor 52 (Homo sapiens, UniProt Q9Y2T5); test: Agonist activity at human GPR52 expressed in CHO cells assessed as increase in intracellular cAMP level upto 10 uM incubated for 30 mins by Alphascreen assay; format: functional, cell-based
# Chain of G-protein coupled receptor 52 (Homo sapiens, UniProt Q9Y2T5) (Q9Y2T5 whole entry): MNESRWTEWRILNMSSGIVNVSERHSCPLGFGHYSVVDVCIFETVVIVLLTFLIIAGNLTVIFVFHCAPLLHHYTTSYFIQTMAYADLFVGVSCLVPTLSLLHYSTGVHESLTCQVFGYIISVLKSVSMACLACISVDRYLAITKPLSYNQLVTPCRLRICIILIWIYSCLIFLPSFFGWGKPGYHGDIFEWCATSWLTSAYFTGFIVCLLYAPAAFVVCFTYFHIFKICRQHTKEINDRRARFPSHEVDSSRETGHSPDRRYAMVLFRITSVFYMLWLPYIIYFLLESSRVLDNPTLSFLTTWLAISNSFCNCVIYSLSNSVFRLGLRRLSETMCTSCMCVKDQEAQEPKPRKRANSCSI
# Summary of the method: (§5)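 CHO cells stably expressing human, mouse or rat GPR52, plus naïve CHO cells, at 10,000 cells/well. Stimulated in cAMP assay buffer for 30 min at 37 °C. Intracellular cAMP read by AlphaScreen.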
# [18] = target: D(1A) dopamine receptor (Homo sapiens) (UniProt P21728); test: Inhibition of Dopamine D1 receptor (unknown origin) at 10 uM relative to control; summary of the method: as §1
# Chain of D(1A) dopamine receptor (Homo sapiens) (P21728 whole entry): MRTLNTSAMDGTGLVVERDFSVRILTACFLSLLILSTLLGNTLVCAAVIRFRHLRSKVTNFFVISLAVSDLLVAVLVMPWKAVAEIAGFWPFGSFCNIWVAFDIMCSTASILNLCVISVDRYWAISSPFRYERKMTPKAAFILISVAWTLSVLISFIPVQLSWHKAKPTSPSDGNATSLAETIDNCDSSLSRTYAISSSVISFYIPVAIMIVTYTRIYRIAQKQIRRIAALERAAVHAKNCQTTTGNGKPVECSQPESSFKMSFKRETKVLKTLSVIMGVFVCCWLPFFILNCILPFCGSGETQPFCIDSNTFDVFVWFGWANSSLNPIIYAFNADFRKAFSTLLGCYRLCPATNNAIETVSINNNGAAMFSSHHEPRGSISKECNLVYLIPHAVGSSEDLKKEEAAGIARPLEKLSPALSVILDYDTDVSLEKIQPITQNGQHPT
# [19] = target: Nitric oxide synthase, inducible (Homo sapiens) (UniProt P35228); test: Inhibition of iNOS (unknown origin) at 10 uM relative to control; summary of the method: as §2
# Chain of Nitric oxide synthase, inducible (Homo sapiens) (P35228 whole entry): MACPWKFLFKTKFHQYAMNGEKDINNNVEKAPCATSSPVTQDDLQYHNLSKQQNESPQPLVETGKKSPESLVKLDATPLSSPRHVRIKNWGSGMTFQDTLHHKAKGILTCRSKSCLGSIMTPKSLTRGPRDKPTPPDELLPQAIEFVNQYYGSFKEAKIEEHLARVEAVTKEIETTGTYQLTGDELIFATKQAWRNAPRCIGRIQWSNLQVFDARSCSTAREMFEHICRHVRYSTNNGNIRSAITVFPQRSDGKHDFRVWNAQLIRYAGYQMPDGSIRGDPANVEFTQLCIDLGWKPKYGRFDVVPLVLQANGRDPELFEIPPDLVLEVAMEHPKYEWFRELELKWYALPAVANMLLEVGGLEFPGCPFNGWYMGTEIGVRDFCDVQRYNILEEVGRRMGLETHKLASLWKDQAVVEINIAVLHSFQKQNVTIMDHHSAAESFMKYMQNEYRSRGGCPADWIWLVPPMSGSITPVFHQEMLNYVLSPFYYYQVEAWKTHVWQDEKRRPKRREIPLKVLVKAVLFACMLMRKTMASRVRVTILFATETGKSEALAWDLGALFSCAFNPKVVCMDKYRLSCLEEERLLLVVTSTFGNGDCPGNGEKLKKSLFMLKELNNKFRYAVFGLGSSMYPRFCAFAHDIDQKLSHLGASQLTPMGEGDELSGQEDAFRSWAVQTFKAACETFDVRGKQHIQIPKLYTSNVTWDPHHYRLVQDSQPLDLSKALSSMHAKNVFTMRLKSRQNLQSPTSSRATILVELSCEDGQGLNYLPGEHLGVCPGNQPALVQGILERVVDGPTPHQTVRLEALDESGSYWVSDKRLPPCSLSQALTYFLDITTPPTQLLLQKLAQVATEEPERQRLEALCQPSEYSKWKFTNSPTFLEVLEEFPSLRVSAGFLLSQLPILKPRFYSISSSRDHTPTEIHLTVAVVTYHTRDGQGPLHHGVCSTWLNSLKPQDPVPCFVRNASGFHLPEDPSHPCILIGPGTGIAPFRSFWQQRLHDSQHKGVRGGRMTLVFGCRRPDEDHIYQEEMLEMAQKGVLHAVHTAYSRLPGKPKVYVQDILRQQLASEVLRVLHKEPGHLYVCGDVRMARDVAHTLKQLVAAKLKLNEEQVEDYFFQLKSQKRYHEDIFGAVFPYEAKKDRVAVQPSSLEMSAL
# Mus musculus [20] = test: Antipsychotic activity in GPR52 knockout ICR mouse assessed as inhibition of MK-801-induced hyperactivity at 30 mg/kg, po pretreated with compound for 1 hr followed by MK-801 addition and measured after 90 mins; format: functional, organism-based; conditions: time 150.0 min
# [21] = target: Phosphodiesterase 3 (Homo sapiens) (UniProt Q14432+Q13370); test: Inhibition of PDE3 (unknown origin) at 10 uM relative to control; format: protein assay; summary of the method: as §4
# [22] = target: G-protein coupled receptor 52 (Mus musculus, UniProt P0C5J4); test: Agonist activity at mouse GPR52 expressed in CHO cells assessed as increase in intracellular cAMP level incubated for 30 mins by Alphascreen assay; format: functional, cell-based; summary of the method: as §5
# Chain of G-protein coupled receptor 52 (Mus musculus, UniProt P0C5J4) (P0C5J4 whole entry): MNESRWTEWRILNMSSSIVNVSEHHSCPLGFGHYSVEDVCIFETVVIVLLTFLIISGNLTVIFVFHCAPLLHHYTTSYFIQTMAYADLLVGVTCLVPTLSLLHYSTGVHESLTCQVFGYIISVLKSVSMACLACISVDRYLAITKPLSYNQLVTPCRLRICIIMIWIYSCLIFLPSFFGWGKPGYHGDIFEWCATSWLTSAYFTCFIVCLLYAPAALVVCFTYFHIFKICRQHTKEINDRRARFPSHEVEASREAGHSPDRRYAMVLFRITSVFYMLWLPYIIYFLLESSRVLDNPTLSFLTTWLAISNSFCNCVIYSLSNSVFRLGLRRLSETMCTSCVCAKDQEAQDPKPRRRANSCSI
# [23] = target: Type-2 angiotensin II receptor (Homo sapiens) (UniProt P50052); test: Inhibition of AT2 receptor (unknown origin) at 10 uM relative to control; summary of the method: as §1
# Homo sapiens [24] = species on record: Homo sapiens; test: Inhibition of Glutamate receptor (unknown origin) at 10 uM relative to control; summary of the method: as §3
# [25] = target: Histamine H2 receptor (Homo sapiens) (UniProt P25021); test: Inhibition of Histamine H2 receptor (unknown origin) at 10 uM relative to control; summary of the method: as §3
# Chain of Histamine H2 receptor (Homo sapiens) (P25021 whole entry): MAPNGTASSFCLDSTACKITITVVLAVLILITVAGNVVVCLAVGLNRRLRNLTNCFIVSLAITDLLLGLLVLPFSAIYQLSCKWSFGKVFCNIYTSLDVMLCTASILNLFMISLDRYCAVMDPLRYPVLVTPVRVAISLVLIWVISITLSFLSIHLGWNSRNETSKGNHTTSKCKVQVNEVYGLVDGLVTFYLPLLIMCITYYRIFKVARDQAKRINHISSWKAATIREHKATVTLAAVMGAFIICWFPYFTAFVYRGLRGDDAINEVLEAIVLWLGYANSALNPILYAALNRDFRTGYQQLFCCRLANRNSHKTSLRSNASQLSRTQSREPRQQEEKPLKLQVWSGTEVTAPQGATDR
# [26] = target: T1, GABA-A receptor; anion channel (Homo sapiens); test: Inhibition of GABAA receptor (unknown origin) at 10 uM in presence of muscimol relative to control; format: protein-complex assay; summary of the method: as §3
# [27] = target: Glutamate [NMDA] receptor (Homo sapiens) (UniProt Q05586+Q12879+Q13224+O15399+O60391+Q14957+Q8TCU5); test: Inhibition of Glutamate NMDA receptor (unknown origin) at 10 uM relative to control; format: protein-complex assay; summary of the method: as §3
# [28] = Toxicity in ICR mouse assessed as catelepsy upto 100 mg/kg, po measured for 60 mins by bar test; format: organism-based; conditions: in vivo, 1 h
# Summary of the method: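 Male ICR mice (6–7 weeks) were dosed orally 60 min before testing. Forepaws were placed on a 2 mm bar set 6.5 cm high, and time on the bar was recorded with a 30 s cutoff. Each mouse was tested three times and the times averaged. n = 5–6.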
# Homo sapiens [29] = species on record: Homo sapiens; test: Inhibition of GABAB1B receptor (unknown origin) at 10 uM relative to control; summary of the method: as §3
# [30] = target: Growth hormone secretagogue receptor type 1 (Homo sapiens) (UniProt Q92847); test: Inhibition of Growth hormone secretagogue receptor (unknown origin) at 10 uM relative to control; summary of the method: as §3
# Chain of Growth hormone secretagogue receptor type 1 (Homo sapiens) (Q92847 whole entry): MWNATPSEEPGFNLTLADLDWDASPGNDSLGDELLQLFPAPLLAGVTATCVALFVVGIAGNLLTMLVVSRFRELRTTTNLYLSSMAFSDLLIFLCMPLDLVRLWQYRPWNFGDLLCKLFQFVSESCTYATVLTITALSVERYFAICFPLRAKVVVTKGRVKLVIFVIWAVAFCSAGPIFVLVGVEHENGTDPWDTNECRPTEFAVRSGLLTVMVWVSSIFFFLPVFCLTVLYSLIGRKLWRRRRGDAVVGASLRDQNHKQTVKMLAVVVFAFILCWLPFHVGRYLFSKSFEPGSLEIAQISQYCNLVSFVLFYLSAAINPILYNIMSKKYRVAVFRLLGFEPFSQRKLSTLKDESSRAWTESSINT
# Chain of Beta-1 adrenergic receptor (Homo sapiens) (P08588 whole entry, looked up): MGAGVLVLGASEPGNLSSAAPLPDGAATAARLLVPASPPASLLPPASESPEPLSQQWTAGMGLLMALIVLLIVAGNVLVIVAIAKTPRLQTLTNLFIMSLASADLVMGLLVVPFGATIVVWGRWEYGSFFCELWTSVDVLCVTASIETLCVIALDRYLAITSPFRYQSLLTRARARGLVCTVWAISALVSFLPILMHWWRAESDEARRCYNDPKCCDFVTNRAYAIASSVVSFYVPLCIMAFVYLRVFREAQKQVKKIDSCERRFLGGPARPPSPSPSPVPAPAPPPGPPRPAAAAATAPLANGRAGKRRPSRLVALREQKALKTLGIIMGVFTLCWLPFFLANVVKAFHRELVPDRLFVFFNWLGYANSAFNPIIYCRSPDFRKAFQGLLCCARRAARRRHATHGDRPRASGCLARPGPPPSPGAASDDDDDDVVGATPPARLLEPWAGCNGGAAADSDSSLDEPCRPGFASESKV
structure (smiles),measurement,setting,value
Cc1cc(-n2nc(Cc3cc(F)cc(C(F)(F)F)c3)nc2C)ccc1C(N)=O [TP-024],inhibition,[1],-1%
same,Activity,Mus musculus [2],Active
same,inhibition,Homo sapiens [3],-4%
same,Activity,Mus musculus [4],Active
same,inhibition,[5],16%
same,Activity,Mus musculus [6],Active
same,inhibition,[7],0%
same,inhibition,Homo sapiens [8],-1%
same,inhibition,[9],0%
same,inhibition,Homo sapiens [10],5%
same,inhibition,[11],2%
same,inhibition,[12],18%
same,inhibition,[13],-1%
same,Activity,Mus musculus [14],inactive
same,inhibition,[15],-9%
same,inhibition,[16],-4%
same,Activity,[17],inactive
same,inhibition,[18],7%
same,inhibition,[19],7%
same,Activity,Mus musculus [20],inactive
same,inhibition,[21],28%
same,EC50,[22],141 nM
same,inhibition,[23],1%
same,inhibition,Homo sapiens [24],2%
same,inhibition,[25],2%
same,inhibition,[26],-1%
same,inhibition,[27],-7%
same,Activity,[28],Non-Toxic
same,inhibition,Homo sapiens [29],2%
same,inhibition,[30],0%
